An excerpt weighted towards active compounds, which were near 1.3% of everything screened.
Efflux pump mplx: inhibitors of Candida efflux pumps in yeast, primary screen, S. cerevisiae, Nile Red, multiplex | S. cerevisiae Candida pump triplex | inhibition, % at 10 µM | AID 485275, 2010 | hit rate 0.44% among 330,000;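 active = plate passing quality check with inhibition over a set limit, or well fluorescence over plate mean plus 4 SD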;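 also: Nile Red retained in pooled yeast measured as flow cytometry median fluorescence; higher means more Nile Red kept so more efflux inhibition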
sPLA2-III inh: human group III sPLA2 inhibitors, primary screen, biochemical, QFRET, BODIPY PC-A2 liposome substrate; Group 3 secretory phospholipase A2 (Homo sapiens), Q9NZ20; QFRET BODIPY PC-A2 liposome hydrolysis, fluorescence; inhibition, % at 12.2 µM; hit rate 0.56% among 370,000; AID 743126, 2013;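 active = inhibition above mean plus 3 SD of compounds lying within the high and low control bounds, cut at about 19% in these data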
Target sequence (Q9NZ20 whole entry, looked up): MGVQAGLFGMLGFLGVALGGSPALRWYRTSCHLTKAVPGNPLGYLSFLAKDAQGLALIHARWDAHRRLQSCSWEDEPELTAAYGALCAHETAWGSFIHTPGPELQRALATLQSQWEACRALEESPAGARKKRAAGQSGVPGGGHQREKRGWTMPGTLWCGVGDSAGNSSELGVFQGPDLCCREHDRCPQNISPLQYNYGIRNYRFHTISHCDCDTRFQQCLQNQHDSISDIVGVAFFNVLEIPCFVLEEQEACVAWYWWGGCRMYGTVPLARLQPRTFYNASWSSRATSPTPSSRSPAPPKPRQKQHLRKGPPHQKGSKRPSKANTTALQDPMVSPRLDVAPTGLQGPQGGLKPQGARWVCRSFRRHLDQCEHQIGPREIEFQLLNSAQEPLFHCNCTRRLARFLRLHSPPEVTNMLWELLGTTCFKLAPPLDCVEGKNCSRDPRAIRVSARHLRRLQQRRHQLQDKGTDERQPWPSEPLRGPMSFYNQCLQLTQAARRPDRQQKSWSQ
TAG inh: inhibitors of triacylglycerol accumulation, primary screen, cell-based, uHTS, fluorescence, H9c2. H9c2 cells, Nile Red lipid (TAG) fluorescence; cells loaded with 200 µM oleic acid. inhibition, % at 12.5 µM. hit rate 0.66% among 230,000. AID 651582, 2012;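 active = pattern-corrected inhibition of lipid staining of at least 50% with the nuclear-stain viability signal not falling by more than 50%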
MT1-MMP act inh: blockers of MT1-MMP proenzyme processing, primary screen, HT1080 RFP-PRO-GFP cells, GFP/RFP fluorescence | GFP/RFP ratio change, % at 20 µM | hit rate 0.061% among 360,000 | Matrix metalloproteinase-14 (Homo sapiens), P50281 | GFP/RFP ratio fluorescence, overnight; percent of plate control window, DMSO zero;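 active = GFP/RFP ratio change of at least 30% with cell ATP level not reduced by more than half and red fluorescence within 50% of control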
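Assay system – RFP-PRO-GFP reporter HT1080 cells · Compound dosing – single dose of 20 µM compound, 1% DMSO final · Incubation – overnight compound exposure at 37 °C · Measure – GFP/RFP fluorescence ratio · Benchmarks – DMSO wells and RFP-L50D-GFP cells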
Cmpd fluor yeast: counter-screen for efflux pump inhibitors: compound fluorescence | hit rate 4% among 1,700 | S. cerevisiae AD/pABC3, flow cytometry | shares compounds with Efflux pump mplx | AID 588517 | fluorescence ratio to DMSO, % at 10 µM;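 active = fluorescence ratio to DMSO above its plate's cutoff, the plate mean ratio plus 5 SD, cut at about 210% in these data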;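 also: unstained yeast with no Nile Red so the signal is compound autofluorescence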
Mdr1 pump inh: inhibitors of Candida albicans Mdr1 efflux, confirmation, flow cytometry, singleplex, Cherry Pick1 set. shares compounds with Efflux pump mplx. S. cerevisiae AD/CaMDR1, Nile Red efflux. inhibition, % at 10 µM. hit rate 1% among 1,700. AID 588518, 2011; in the data active = inhibition above about 26%;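 also: higher means more Nile Red retained so more efflux inhibition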
CaCdr2 efflux inh: inhibitors of Candida albicans Cdr2 efflux pump, confirmation, S. cerevisiae AD/CaCDR2, flow cytometry, cherry pick 1, singleplex; shares compounds with Efflux pump mplx; Nile Red retention; Nile Red retention ratio vs DMSO, % at 10 µM; hit rate 4% among 1,700; AID 588520, 2011; in the data active = Nile Red retention ratio vs DMSO above about 190%;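 also: higher ratio means more blocking of Cdr2 efflux of the dye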
Cdr1 pump inh: inhibitors of Candida albicans Cdr1 efflux pump, confirmation, S. cerevisiae AD/CaCDR1, flow cytometry, cherry pick 1, singleplex; Nile Red efflux; hit rate 1% among 1,700; shares compounds with Efflux pump mplx; inhibition, % at 10 µM; AID 588522, 2011;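 active = inhibition above the screen-wide mean plus twice its standard deviation, cut at about 32% in these data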
Hits are given with their value; i = inactive; nt = not tested or not shown.

SMILES	Efflux pump mplx	sPLA2-III inh	TAG inh	MT1-MMP act inh	Cmpd fluor yeast	Mdr1 pump inh	CaCdr2 efflux inh	Cdr1 pump inh
COc1cc(C(=O)Nc2sc3c(c2C(=O)NCc2ccco2)CCCC3)cc(OC)c1OC	i	i	i	i	nt	nt	nt	nt
Cc1ccc(S(=O)(=O)c2ccc(Cl)cc2)cc1S(=O)(=O)N(C)CC(=O)O	15	i	nt	i	i	i	i	i
O=C(CCCN1C(=O)/C(=C/c2ccccc2Cl)SC1=S)NNC(=O)c1ccc(Cl)cc1	0.6	i	i	i	i	i	i	i
CC(C)NCCCOc1ccc(Cl)cc1Br	1.3	i	i	i	i	i	i	i
CC(C)[C@@H]1OC(=O)[C@@H]2CCCN2C(=O)[C@H](C)OC(=O)[C@H](C)[C@@H](C(C)C)NC(=O)[C@@H]2CCCN2C(=O)[C@H]([C@H](C)Cc2ccccc2)NC(=O)[C@@H]2CCCN2C(=O)[C@@H](C(C)C)N(C)C1=O	nt	i	nt	nt	nt	nt	nt	nt
OCCOCCN1CCN(C2=Nc3ccccc3Sc3ccccc32)CC1	i	i	i	i	nt	nt	nt	nt
COc1ccc(/C=C/c2ccc3ccccc3[n+]2C)cc1OC	1.1	nt	nt	i	i	i	i	i
CCOC(=O)c1nn(-c2ccccc2)c(=O)c(C#N)c1C	1.0	i	i	i	i	i	i	i
CCN1C[C@@H]2[C@@H]3C(=O)N(Cc4ccccc4)C(=O)[C@@H]3[C@](CC)(C1=O)N2C(=O)c1ccc(Cl)cc1	nt	i	nt	nt	nt	nt	nt	nt
Cc1cc(-c2n[nH]c(=S)n2-c2ccccc2)nn1C	i	i	nt	i	nt	nt	nt	nt
CCc1ccc(N=C2NC(=O)/C(=C/c3cc(OC)c(O)c(OC)c3)S2)cc1	0.5	i	nt	i	i	i	i	i
CCC[C@H]1[C@@H](OC(=O)NCc2cccc(Cl)c2)CC[C@@]23CCCN2C(=O)CCC[C@@H]13	nt	i	nt	nt	nt	nt	nt	nt
COC(=O)CCCC1=CC2=CC(=O)C(C)(OC(=O)c3cccs3)C(=O)C2=CN1c1ccc(OC)cc1 (configuration not stated)	0.7	i	i	i	i	i	i	i
CSc1ccccc1NC(=O)c1cc(-c2ccc3c(c2)OCO3)on1	1.6	i	nt	i	i	i	i	i
CCC(Sc1nc2ccsc2c(=O)n1Cc1ccc(C(=O)O)cc1)C(=O)Nc1ccc(C)c(Cl)c1 (configuration not stated)	0.8	i	nt	i	i	i	i	i
O=Cc1cccc(Oc2ccc([N+](=O)[O-])cc2[N+](=O)[O-])c1	0.7	i	i	i	i	i	i	i
O=c1cc(-c2ccccc2Cl)oc2cc(O)cc(O)c12	i	i	i	i	nt	nt	nt	nt
CCn1c2ccccc2c2cc(NC(=O)COC(=O)c3cc(F)ccc3C)ccc21	nt	i	nt	nt	nt	nt	nt	nt
Cc1nc2ccc(NC(=O)c3c(Cl)cccc3Cl)cc2c(=O)[nH]1	nt	i	nt	nt	nt	nt	nt	nt
Cc1nc2ccccc2n1C1CCN(C(=O)Nc2ccccc2)CC1	i	i	i	i	nt	nt	nt	nt
O=C(Nc1nccs1)c1cc(-c2ccccc2)nc2ccccc12	11	i	nt	i	i	i	i	i
COc1ccccc1/C=C/C=N/NC(=O)c1cnccn1	i	i	i	i	nt	nt	nt	nt
COc1ccccc1NC(=O)NCC(=O)Nc1ccc(F)c(F)c1	i	i	i	i	nt	nt	nt	nt
COc1ccccc1NC(=O)c1ccccc1NC(=O)c1cc(Cl)ccc1NC(=O)c1ccco1	0.5	i	nt	i	i	i	i	i

From PubChem
